Among the data in ChEMBL document CHEMBL3044709, “Antimicrobial furostanol saponins from the seeds of Capsicum annuum L. var. acuminatum” (2002) are MIC values, retold here.

Values after ≈ are worked out from the molar mass of the structure shown.

Common to all, as to type: functional
One experiment has as its system Bacillus cereus. Nature of the experiment: Antimicrobial activity against Bacillus cereus DSM 345 after 48 hr by agar dilution method. The settings on record: DSM 345, 48 h. Summed up: (§1)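 Agar dilution on standard plate count agar: 0.5 mL of a 2-fold serial dilution of sample mixed into 9.5 mL medium, poured into Petri dishes, organism streaked on the surface. Incubated at 28 °C (36 and 48 h). MIC is the lowest tested concentration with no visible growth.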
On the technique in general: In agar dilution, organisms are placed on agar that contains the substance at set levels.

A further experiment relates to Pseudomonas aeruginosa. Briefly: Antimicrobial activity against Pseudomonas aeruginosa DSM 1117 after 48 hr by agar dilution method. The settings on record: DSM 1117, 48 h. Summed up: as §1
The next experiment deals with Stutzerimonas stutzeri. Nature of the experiment: Antimicrobial activity against Pseudomonas stutzeri ATCC 962 after 48 hr by agar dilution method. Conditions: ATCC 962, 48 h. A digest of the protocol:
as §1

Experiment [1] deals with Limosilactobacillus fermentum. Nature of the experiment: Antimicrobial activity against Lactobacillus fermentum DSM 20052 after 48 hr by agar dilution method. The settings on record: DSM 20052, 48 h. A digest of the protocol:
as §1

For experiment [2], the system named is Lactiplantibacillus plantarum. Nature of the experiment: Antimicrobial activity against Lactobacillus plantarum DSM 20174 after 48 hr by agar dilution method. The settings on record: DSM 20174, 48 h. A digest of the protocol:
as §1

In another experiment the test system is Enterococcus faecalis. Briefly: Antimicrobial activity against Enterococcus faecalis DSM 2570 after 48 hr by agar dilution method. The settings on record: DSM 2570, 48 h. Summed up: as §1
The test system of the next experiment is Micrococcus luteus. Briefly: Antimicrobial activity against Micrococcus luteus DSM 348 after 48 hr by agar dilution method. The settings on record: DSM 348, 48 h. Summed up: as §1
Experiment [3] deals with Escherichia coli. Briefly: Antimicrobial activity against Escherichia coli ATCC 35346 after 48 hr by agar dilution method. The settings on record: ATCC 35346, 48 h. Summed up: as §1
The subject of the next experiment is Bacillus subtilis. Briefly: Antimicrobial activity against Bacillus subtilis DSM 345 after 48 hr by agar dilution method. Conditions: DSM 345, 48 h. A digest of the protocol: as §1
Experiment [4] relates to Escherichia coli. Briefly: Antimicrobial activity against Escherichia coli DSM 682 after 48 hr by agar dilution method. The settings on record: DSM 682, 48 h. Summed up: as §1
The next experiment has as its system Lacticaseibacillus casei. Briefly: Antimicrobial activity against Lactobacillus casei DSM 20011 after 48 hr by agar dilution method. Conditions: DSM 20011, 48 h. A digest of the protocol:
as §1

The test system of another experiment is Staphylococcus aureus. Nature of the experiment: Antimicrobial activity against Staphylococcus aureus subsp. aureus DSM 346 after 48 hr by agar dilution method. The settings on record: DSM 346, 48 h. Summed up: as §1
The subject of another experiment is Bacillus licheniformis. Briefly: Antimicrobial activity against Bacillus licheniformis DSM 13=ATCC 14580 after 48 hr by agar dilution method. The settings on record: DSM 13 = ATCC 14580, 48 h. A digest of the protocol:
as §1

In experiment [5] the test system is Staphylococcus epidermidis. Briefly: Antimicrobial activity against Staphylococcus epidermidis DSM 1798 after 48 hr by agar dilution method. Conditions: DSM 1798, 48 h. A digest of the protocol:
as §1

In experiment [6] the test system is Lacticaseibacillus rhamnosus. Nature of the experiment: Antimicrobial activity against Lactobacillus rhamnosus DSM 20021 after 48 hr by agar dilution method. Conditions: DSM 20021, 48 h. Summed up:
as §1

A further experiment relates to Rhizopus arrhizus. Nature of the experiment: Antimicrobial activity against Rhizopus oryzae ATCC 56536 after 48 hr by agar dilution method. Conditions: ATCC 56536, 48 h. A digest of the protocol: (§2)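 Fungi tested by agar dilution in malt agar. Serial 2-fold sample dilutions (0.5 mL) were mixed with 9.5 mL medium and plated, then streaked with the organism. Incubation at 28 °C for 36 and 48 h. MIC is the lowest tested concentration without growth.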

For another experiment, the system named is Trichoderma viride. Briefly: Antimicrobial activity against Hypocrea rufa ATCC 28020 after 48 hr by agar dilution method. The settings on record: ATCC 28020, 48 h. Summed up:
as §2

A further experiment has as its system Penicillium expansum. Nature of the experiment: Antimicrobial activity against Penicillium expansum ATCC 7861 after 48 hr by agar dilution method. The settings on record: ATCC 7861, 48 h. Summed up: as §2
In the next experiment the test system is Setophoma terrestris. Nature of the experiment: Antimicrobial activity against Setophoma terrestris ATCC 11321 after 48 hr by agar dilution method. The settings on record: ATCC 11321, 48 h. Summed up:
as §2

The MIC is the least concentration at which growth counts as inhibited. High values mean a need for much substance, low ones inhibition by little substance.

Consider `CC1=C(CC[C@@H](C)CO[C@@H]2O[C@H](CO)[C@@H](O)[C@H](O)[C@H]2O)O[C@H]2C[C@H]3[C@@H]4CC[C@H]5C[C@@H](O[C@@H]6O[C@H](CO)[C@H](O[C@@H]7O[C@H](CO)[C@@H](O)[C@H](O[C@@H]8O[C@H](CO)[C@@H](O)[C@H](O)[C@H]8O)[C@H]7O[C@@H]7O[C@H](CO)[C@@H](O)[C@H](O[C@@H]8O[C@H](CO)[C@@H](O)[C@H](O)[C@H]8O)[C@H]7O)[C@H](O)[C@H]6O)[C@H](O)C[C@]5(C)[C@H]4CC[C@]3(C)[C@@H]12` [Capsicoside F], for which the MIC in the experiment with Bacillus cereus is 1000 µg/mL (≈ 711 µM); in the experiment on Pseudomonas aeruginosa, over 1000 µg/mL; against Stutzerimonas stutzeri it was over 1000 µg/mL; in experiment [1], 1000 µg/mL (≈ 711 µM); in [2], 1000 µg/mL (≈ 711 µM); in the experiment with Enterococcus faecalis, over 1000 µg/mL. In addition, the MIC against Micrococcus luteus was over 1000 µg/mL; against Escherichia coli [3], 1000 µg/mL (≈ 711 µM); against Bacillus subtilis, over 1000 µg/mL; against Escherichia coli [4], 1000 µg/mL (≈ 711 µM); in the experiment with Lacticaseibacillus casei, 1000 µg/mL (≈ 711 µM); against Staphylococcus aureus, over 1000 µg/mL. Further, the MIC was over 1000 µg/mL in the experiment on Bacillus licheniformis, over 1000 µg/mL in experiment [5] and 1000 µg/mL (≈ 711 µM) in experiment [6].

In the case of `C[C@H](CCC1(O)O[C@H]2C[C@H]3[C@@H]4CC[C@H]5C[C@@H](O[C@@H]6O[C@H](CO)[C@H](O[C@@H]7O[C@H](CO)[C@@H](O)[C@H](O[C@@H]8OC[C@@H](O)[C@H](O)[C@H]8O)[C@H]7O[C@@H]7O[C@H](CO)[C@@H](O)[C@H](O)[C@H]7O)[C@H](O)[C@H]6O)CC[C@]5(C)[C@H]4CC[C@]3(C)[C@H]2[C@@H]1C)CO[C@@H]1O[C@H](CO)[C@@H](O)[C@H](O)[C@H]1O` (stereo partly drawn) [TIMOSAPONIN I2], the MIC against Rhizopus arrhizus is 1000 µg/mL (≈ 823 µM); against Bacillus cereus it was 1000 µg/mL (≈ 823 µM); in the experiment on Pseudomonas aeruginosa it was over 1000 µg/mL; in the experiment with Stutzerimonas stutzeri, over 1000 µg/mL; in experiment [1], 1000 µg/mL (≈ 823 µM); in [2] it was 1000 µg/mL (≈ 823 µM). The minimal inhibitory concentration (MIC) was over 1000 µg/mL in the experiment with Enterococcus faecalis; over 1000 µg/mL with Micrococcus luteus; 1000 µg/mL (≈ 823 µM) in the experiment on Escherichia coli [3]; over 1000 µg/mL with Bacillus subtilis; 1000 µg/mL (≈ 823 µM) with Escherichia coli [4]; 1000 µg/mL (≈ 823 µM) in the experiment with Lacticaseibacillus casei. Besides, the MIC was over 1000 µg/mL in the experiment with Staphylococcus aureus; over 1000 µg/mL in the experiment with Trichoderma viride; over 1000 µg/mL against Penicillium expansum; 1000 µg/mL (≈ 823 µM) against Setophoma terrestris; over 1000 µg/mL in the experiment on Bacillus licheniformis; over 1000 µg/mL in experiment [5]. Moreover, in [6], the MIC is 1000 µg/mL (≈ 823 µM).

For `C[C@H](CCC1(O)O[C@H]2C[C@H]3[C@@H]4CC[C@H]5C[C@@H](O[C@@H]6O[C@H](CO)[C@H](O[C@@H]7O[C@H](CO)[C@@H](O)[C@H](O[C@@H]8O[C@H](CO)[C@@H](O)[C@H](O)[C@H]8O)[C@H]7O[C@@H]7O[C@H](CO)[C@@H](O)[C@H](O[C@@H]8O[C@H](CO)[C@@H](O)[C@H](O)[C@H]8O)[C@H]7O)[C@H](O)[C@H]6O)CC[C@]5(C)[C@H]4CC[C@]3(C)[C@H]2[C@@H]1C)CO[C@@H]1O[C@H](CO)[C@@H](O)[C@H](O)[C@H]1O` (stereo partly drawn) [CAPSICOSIDE G], the MIC was 1000 µg/mL (≈ 710 µM) in the experiment with Rhizopus arrhizus; 1000 µg/mL (≈ 710 µM) in the experiment on Bacillus cereus; over 1000 µg/mL against Pseudomonas aeruginosa; over 1000 µg/mL with Stutzerimonas stutzeri; 1000 µg/mL (≈ 710 µM) in experiment [1]; 1000 µg/mL (≈ 710 µM) in experiment [2]. The MIC against Enterococcus faecalis is over 1000 µg/mL; with Micrococcus luteus, over 1000 µg/mL; in the experiment on Escherichia coli [3], 1000 µg/mL (≈ 710 µM); against Bacillus subtilis, over 1000 µg/mL; in the experiment on Escherichia coli [4] it was 1000 µg/mL (≈ 710 µM); in the experiment on Lacticaseibacillus casei, 1000 µg/mL (≈ 710 µM). In addition, the minimal inhibitory concentration (MIC) in the experiment on Staphylococcus aureus is over 1000 µg/mL; in the experiment with Trichoderma viride, 1000 µg/mL (≈ 710 µM); against Penicillium expansum, 1000 µg/mL (≈ 710 µM); against Setophoma terrestris it was 1000 µg/mL (≈ 710 µM); against Bacillus licheniformis, over 1000 µg/mL; in experiment [5], over 1000 µg/mL. In experiment [6], this compound showed a minimum inhibitory concentration (MIC) of 1000 µg/mL (≈ 710 µM).
